Data published in ChEMBL document CHEMBL3616437, “Thiazole compounds with activity against Cryptococcus gattii and Cryptococcus neoformans in vitro” (Eur J Med Chem, 2015).

Assays:
[1] = test system: Cryptococcus bacillisporus; test: Antifungal activity against Cryptococcus gattii ATCC 32608 assessed as reduction in cell viability after at 1.9 uM 6 to 72 hrs by MTT assay; format: functional
Cryptococcus neoformans [2] = test: Ratio of compound MIC for Cryptococcus neoformans ATCC 28957 in presence of amphotericin B to compound MIC for Cryptococcus neoformans ATCC 28957 in absence of amphotericin B by checkerboard microtiter test; format: functional
Summary of the method: (§1)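 Checkerboard microdilution: eight two-fold dilutions of test compound (0.11 to 15.6 µM) crossed with amphotericin B (0.025 to 3.9 µM, in DMSO) or fluconazole (0.48 to 62.5 µM, in water). Inoculum per CLSI M27-A3 in RPMI-MOPS pH 7.0, 1-5 x10^3 cells/mL. Growth 48 to 72 h. Effective MIC is the combination concentration giving complete inhibition. FICs derived from MICs in combination versus alone.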

Cryptococcus neoformans [3] = test: Ratio of compound MIC for Cryptococcus neoformans 28JF in presence of amphotericin B to compound MIC for Cryptococcus neoformans 28JF in absence of amphotericin B by checkerboard microtiter test; format: functional; summary of the method: as §1
Cryptococcus neoformans [4] = test: Ratio of compound MIC for Cryptococcus neoformans CN31 in presence of amphotericin B to compound MIC for Cryptococcus neoformans CN31 in absence of amphotericin B by checkerboard microtiter test; format: functional; summary of the method: as §1
Cryptococcus neoformans [5] = test: Ratio of compound MIC for Cryptococcus neoformans WP in presence of amphotericin B to compound MIC for Cryptococcus neoformans WP in absence of amphotericin B by checkerboard microtiter test; format: functional; summary of the method: as §1
[6] = test system: Cryptococcus gattii species complex; test: Ratio of compound MIC for Cryptococcus gattii ICB181 in presence of amphotericin B to compound MIC for Cryptococcus gattii ICB181 in absence of amphotericin B by checkerboard microtiter test; format: functional, Cryptococcus bacillisporus; summary of the method: as §1
[7] = test system: Cryptococcus gattii species complex; test: Ratio of compound MIC for Cryptococcus gattii 547/OTTI-97-PI-10 in presence of fluconazole to compound MIC for Cryptococcus gattii 547/OTTI-97-PI-10 in absence of fluconazole by checkerboard microtiter test; format: functional, Cryptococcus bacillisporus; summary of the method: as §1
Cryptococcus neoformans [8] = test: Ratio of compound MIC for Cryptococcus neoformans WP in presence of fluconazole to compound MIC for Cryptococcus neoformans WP in absence of fluconazole by checkerboard microtiter test; format: functional; summary of the method: as §1
[9] = test system: Cryptococcus gattii species complex; test: Ratio of compound MIC for Cryptococcus gattii L24/01 in presence of amphotericin B to compound MIC for Cryptococcus gattii L24/01 in absence of amphotericin B by checkerboard microtiter test; format: functional, Cryptococcus bacillisporus; summary of the method: as §1
[10] = test system: Cryptococcus gattii species complex; test: Antifungal activity against Cryptococcus gattii 196L/03 assessed as reduction in cell viability at 1.9 uM after 6 to 72 hrs by MTT assay; format: functional, Cryptococcus bacillisporus
[11] = test system: Cryptococcus gattii species complex; test: Ratio of compound MIC for Cryptococcus gattii L24/01 in presence of fluconazole to compound MIC for Cryptococcus gattii L24/01 in absence of fluconazole by checkerboard microtiter test; format: functional, Cryptococcus bacillisporus; summary of the method: as §1
Cryptococcus neoformans [12] = test: Ratio of compound MIC for Cryptococcus neoformans LMM820 in presence of amphotericin B to compound MIC for Cryptococcus neoformans LMM820 in absence of amphotericin B by checkerboard microtiter test; format: functional; summary of the method: as §1
Cryptococcus neoformans [13] = test: Ratio of compound MIC for Cryptococcus neoformans 28JF in presence of fluconazole to compound MIC for Cryptococcus neoformans 28JF in absence of fluconazole by checkerboard microtiter test; format: functional; summary of the method: as §1
Cryptococcus neoformans [14] = test: Ratio of compound MIC for Cryptococcus neoformans ATCC 62066 in presence of amphotericin B to compound MIC for Cryptococcus neoformans ATCC 62066 in absence of amphotericin B by checkerboard microtiter test; format: functional; summary of the method: as §1
Cryptococcus neoformans [15] = test: Ratio of compound MIC for Cryptococcus neoformans CN31 in presence of fluconazole to compound MIC for Cryptococcus neoformans CN31 in absence of fluconazole by checkerboard microtiter test; format: functional; summary of the method: as §1
Cryptococcus neoformans [16] = test: Ratio of compound MIC for Cryptococcus neoformans ATCC 28957 in presence of fluconazole to compound MIC for Cryptococcus neoformans ATCC 28957 in absence of fluconazole by checkerboard microtiter test; format: functional; summary of the method: as §1
[17] = test system: Cryptococcus gattii species complex; test: Antifungal activity against Cryptococcus gattii L24/01 assessed as reduction in cell viability at 1.9 uM after 6 to 72 hrs by MTT assay; format: functional, Cryptococcus bacillisporus
[18] = test system: Cryptococcus bacillisporus; test: Ratio of compound MIC for Cryptococcus gattii ATCC 32608 in presence of fluconazole to compound MIC for Cryptococcus gattii ATCC 32608 in absence of fluconazole by checkerboard microtiter test; format: functional; summary of the method: as §1
[19] = test system: Cryptococcus gattii species complex; test: Antifungal activity against Cryptococcus gattii 135L/03 assessed as reduction in cell viability at 1.9 uM after 6 to 72 hrs by MTT assay; format: functional, Cryptococcus bacillisporus
Cryptococcus neoformans [20] = test: Ratio of compound MIC for Cryptococcus neoformans ATCC 24067 in presence of amphotericin B to compound MIC for Cryptococcus neoformans ATCC 24067 in absence of amphotericin B by checkerboard microtiter test; format: functional; summary of the method: as §1
Cryptococcus neoformans [21] = test: Ratio of compound MIC for Cryptococcus neoformans 96806 in presence of fluconazole to compound MIC for Cryptococcus neoformans 96806 in absence of fluconazole by checkerboard microtiter test; format: functional; summary of the method: as §1
Cryptococcus neoformans [22] = test: Ratio of compound MIC for Cryptococcus neoformans VM-MCMMPI in presence of amphotericin B to compound MIC for Cryptococcus neoformans VM-MCMMPI in absence of amphotericin B by checkerboard microtiter test; format: functional; summary of the method: as §1
Cryptococcus neoformans [23] = test: Ratio of compound MIC for Cryptococcus neoformans VM-MCMMPI in presence of fluconazole to compound MIC for Cryptococcus neoformans VM-MCMMPI in absence of fluconazole by checkerboard microtiter test; format: functional; summary of the method: as §1
[24] = test system: Cryptococcus gattii species complex; test: Ratio of compound MIC for Cryptococcus gattii 547/OTTI-97-PI-10 in presence of amphotericin B to compound MIC for Cryptococcus gattii 547/OTTI-97-PI-10 in absence of amphotericin B by checkerboard microtiter test; format: functional, Cryptococcus bacillisporus; summary of the method: as §1
[25] = test system: Cryptococcus gattii species complex; test: Antifungal activity against Cryptococcus gattii L28/02 assessed as reduction in cell viability at 3.9 uM after 6 to 72 hrs by MTT assay; format: functional, Cryptococcus bacillisporus
Cryptococcus gattii = test: Antifungal activity against Cryptococcus gattii ATCC 24065 assessed as reduction in cell viability at 3.9 uM after 6 to 72 hrs by MTT assay
[26] = test system: Cryptococcus gattii species complex; test: Antifungal activity against Cryptococcus gattii 135L/03 assessed as reduction in cell viability at 3.9 uM after 6 to 72 hrs by MTT assay; format: functional, Cryptococcus bacillisporus
[27] = test system: Cryptococcus gattii species complex; test: Antifungal activity against Cryptococcus gattii 1913ER assessed as reduction in cell viability at 3.9 uM after 6 to 72 hrs by MTT assay; format: functional, Cryptococcus bacillisporus
[28] = test system: Cryptococcus gattii species complex; test: Antifungal activity against Cryptococcus gattii 547/OTTI-97-PI-10 assessed as reduction in cell viability at 3.9 uM after 6 to 72 hrs by MTT assay; format: functional, Cryptococcus bacillisporus
[29] = test system: Cryptococcus gattii species complex; test: Antifungal activity against Cryptococcus gattii L27/01 assessed as reduction in cell viability at 3.9 uM after 6 to 72 hrs by MTT assay; format: functional, Cryptococcus bacillisporus
Cryptococcus neoformans [30] = test: Antifungal activity against Cryptococcus neoformans CN31 assessed as reduction in cell viability at 3.9 uM after 6 to 72 hrs by MTT assay; format: functional
Cryptococcus neoformans [31] = test: Antifungal activity against Cryptococcus neoformans 5396 assessed as reduction in cell viability at 3.9 uM after 6 to 72 hrs by MTT assay; format: functional

Row | SMILES | fractional inhibitory concentration index (FICI) (Cryptococcus neoformans [2]) | fractional inhibitory concentration index (FICI) (Cryptococcus neoformans [3]) | fractional inhibitory concentration index (FICI) (Cryptococcus neoformans [4]) | fractional inhibitory concentration index (FICI) (Cryptococcus neoformans [5]) | fractional inhibitory concentration index (FICI) [6] | fractional inhibitory concentration index (FICI) [7] | fractional inhibitory concentration index (FICI) (Cryptococcus neoformans [8]) | fractional inhibitory concentration index (FICI) [9] | fractional inhibitory concentration index (FICI) [11] | fractional inhibitory concentration index (FICI) (Cryptococcus neoformans [12]) | fractional inhibitory concentration index (FICI) (Cryptococcus neoformans [13]) | fractional inhibitory concentration index (FICI) (Cryptococcus neoformans [14]) | fractional inhibitory concentration index (FICI) (Cryptococcus neoformans [15]) | fractional inhibitory concentration index (FICI) (Cryptococcus neoformans [16]) | fractional inhibitory concentration index (FICI) [18] | fractional inhibitory concentration index (FICI) (Cryptococcus neoformans [20]) | fractional inhibitory concentration index (FICI) (Cryptococcus neoformans [21]) | fractional inhibitory concentration index (FICI) (Cryptococcus neoformans [22]) | fractional inhibitory concentration index (FICI) (Cryptococcus neoformans [23]) | fractional inhibitory concentration index (FICI) [24] | further results
1 | C(=N\Nc1nc(-c2ccccc2)cs1)/C1CCCCC1 | 1.09 | 1.38 | 2.47 | 2.41 | 4.98 | 4.47 | 2.47 | 4.87 | 2.47 | 4.3 | 1.99 | 2.47 | 3.97 | 4.47 | 1.72 | 2.67 | 1.76 | 1.47 | 4.47 | 4.74 | Activity [1]: 90%; Activity [10]: 90%; Activity [17]: 90%; Activity [19]: 90%
2 | COc1ccc(-c2csc(N/N=C(\C)CCO)n2)cc1 | 1.98 | 2.58 | 4.98 | 2.78 | 9.55 | 3.31 | 2.32 | 4.98 | 3.32 | 2.58 | 1.47 | 2.58 | 4.38 | 2.28 | 2.32 | 2.78 | 2.01 | 1.58 | 4.33 | 2.98 | Activity [1]: 90%; Activity [10]: 90%; Activity [17]: 90%; Activity [19]: 90%
3 | COc1ccc(-c2csc(N/N=C/C3CCCCC3)n2)cc1 | 2.07 | 1.75 | 2.78 | 1.46 | 1.73 | 3.46 | 2.21 | 2.38 | 6.79 | 2.78 | 4.59 | 2.58 | 2.58 | 2.51 | 4.38 | 2.36 | 1.01 | 2.16 | 4.46 | 2.58 | Activity [25]: 80%; Activity (Cryptococcus gattii): 80%; Activity [26]: 80%; Activity [27]: 80%; Activity [28]: 80%; Activity [29]: 80%; Activity (Cryptococcus neoformans [30]): 80%; Activity (Cryptococcus neoformans [31]): 80%
4 | c1ccc(-c2csc(NN=C3CCCC3)n2)cc1 | 2.22 | 2.46 | 2.66 | 1.46 | 1.28 | 5.96 | 2.46 | 2.16 | 6.46 | 2.66 | 3.77 | 3.06 | 2.71 | 3.36 | 3.45 | 1.46 | 1.01 | 2.66 | 4.21 | 2.66 | Activity [25]: 80%; Activity (Cryptococcus gattii): 80%; Activity [26]: 80%; Activity [27]: 80%; Activity [28]: 80%; Activity [29]: 80%; Activity (Cryptococcus neoformans [30]): 80%; Activity (Cryptococcus neoformans [31]): 80%
